Where “and” joins values, the source holds several entries; their conditions need not be identical. Equal values may be shown once.
Assays:
Bos taurus [1] = species on record: Bos taurus; test: Thermal denaturation measured for calf thymus DNA after incubation at 37 degree at 0h.
Summary of the method: (§1)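 Calf thymus DNA (100 µM in phosphate) with ligand at 20 µM final, a 1:5 ligand/DNA molar ratio, added from concentrated MeOH solution. Buffer was 10 mM sodium phosphate with 1 mM EDTA, pH 7.00. Samples were incubated at 37 °C for 0 or 18 h, then heated at 1 °C/min over 40-90 °C with A260 monitored. Tm was taken from the d(A260)/dT maxima, and ∆Tm given relative to DNA alone.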

Bos taurus [2] = species on record: Bos taurus; test: Thermal denaturation measured for calf thymus DNA after incubation at 37 degree at 18 h.; summary of the method: as §1
[3] = tested on: Panel leukemia (Carcinoma cell lines); test: Drug concentration causing 50% lethality against human cancer line leukemia; assay type: functional; conditions: read-out: Log LC50 (the source's name) (converted)
Summary of the method: (§2)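 Sixty-line human tumour panel screen: at least five concentrations at 10-fold dilutions, 48 h continuous exposure, growth read by sulforhodamine B protein stain. LC50 is the molar concentration giving 50% cell death (-50% growth) relative to control, as log LC50. Each cancer-type value is the average of 6-8 different cell lines.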

Melanoma cell = test: Drug concentration causing 50% lethality against human cancer line melanoma; assay type: functional; conditions: read-out: Log LC50 (the source's name) (converted); summary of the method: as §2
Prostatic carcinoma cell = test: Drug concentration causing 50% lethality against prostate human cancer line; assay type: functional; conditions: read-out: Log LC50 (the source's name) (converted); summary of the method: as §2
Ovarian carcinoma cell = test: Drug concentration causing 50% lethality against ovarian human cancer line; assay type: functional; conditions: read-out: Log LC50 (the source's name) (converted); summary of the method: as §2
Tumor Cell line [4] = test: In vitro cytotoxicity of drug concentration causing 50% cell death; assay type: functional, Homo sapiens; conditions: read-out: Log LC50 (the source's name) (converted)
Summary of the method: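 Compound tested against sixty human tumour lines from nine cancer types, each line at at least five concentrations at 10-fold dilutions, 48 h continuous exposure, sulforhodamine B protein read-out. LC50 is the concentration causing 50% cell death (-50% growth) versus control. The value is the mean graph midpoint of log LC50 over all lines.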

Tumor Cell line [5] = test: In vitro cytotoxicity of drug concentration causing total cell growth inhibition; assay type: functional, Homo sapiens; conditions: read-out: Log TGI (converted)
Summary of the method: (§3)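 Sixty human tumor cell lines covering nine cancer types. Continuous drug exposure for 48 h, with growth or viability read by sulforhodamine B protein assay. Dose-response curves were run at a minimum of five concentrations at 10-fold dilutions. GI50 (50% growth inhibition) and TGI (0% growth) were calculated relative to control and reported as log mean graph midpoints across all cell lines.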

Homo sapiens = species on record: Homo sapiens; test: Drug concentration causing 50% lethality against human cancer line nonsmall-cell lung; assay type: functional; conditions: read-out: Log LC50 (the source's name) (converted); summary of the method: as §2
Renal cancer cell line = test: Drug concentration causing 50% lethality against renal human cancer line; assay type: functional; conditions: read-out: Log LC50 (the source's name) (converted); summary of the method: as §2
Tumor Cell line [6] = test: In-vitro cytotoxicity of Drug molar concentration causing 50% cell growth inhibition against Human tumor cell lines; assay type: functional; summary of the method: as §3
CNS carcinoma cell = test: Drug concentration causing 50% lethality against human cancer line of CNS; assay type: functional; summary of the method: as §2
Breast carcinoma cell = test: Drug concentration causing 50% lethality against breast human cancer line; assay type: functional; summary of the method: as §2
Colon carcinoma cell = test: Drug concentration causing 50% lethality against human cancer line of colon; assay type: functional; summary of the method: as §2
[7] = Homo sapiens, Ovarian carcinoma cell
[8] = Homo sapiens, Renal cancer cell line

Row | Compound | ΔTm (Bos taurus [1]) [°C] | ΔTm (Bos taurus [2]) [°C] | CC50 [3] [µM] | CC50 (Melanoma cell; Homo sapiens, Melanoma cell) [µM] | CC50 (Prostatic carcinoma cell) [µM] | CC50 (Ovarian carcinoma cell; [7]) [µM] | CC50 (Tumor Cell line [4]; Homo sapiens, Tumor Cell line) [µM] | TGI (Tumor Cell line [5]; Homo sapiens, Tumor Cell line) [µM] | CC50 (Homo sapiens; Homo sapiens) [µM] | CC50 (Renal cancer cell line; [8]) [µM] | GI50 (Tumor Cell line [6]; Homo sapiens, Tumor Cell line) [µM] | further results
1 | COc1cc2c(cc1OCCCOc1cc3c(cc1OC)C(=O)N1CCC[C@H]1C(=O)N3)N=C[C@@H]1CCCN1C2=O | 6.5 | 7 | 33.1 | 83.2 | > 100 | 95.5 | 83.2 | 42.7 | > 100 | 91.2 | 13.2 | 
2 | COc1cc2c(cc1OCCCCCOc1cc3c(cc1OC)C(=O)N1CCC[C@H]1C(=O)N3)N=C[C@@H]1CCCN1C2=O | 14 | 17 |  |  | > 100 | 87.1 | 44.7 | 2.24 | 58.9 | 51.3 | 0.115 | CC50 (Melanoma cell): 10 µM and 3.31 µM; CC50 (Ovarian carcinoma cell): 60.3 µM; CC50 (Tumor Cell line [4]): 27.5 µM; TGI (Tumor Cell line [5]): 1.12 µM; CC50 (Homo sapiens): 79.4 µM; CC50 (Renal cancer cell line): 44.7 µM; GI50 (Tumor Cell line [6]): 0.12 µM
3 | COc1cc2c(cc1OCCCOc1cc3c(cc1OC)C(=O)N1CCC[C@H]1C=N3)N=C[C@@H]1CCCN1C2=O | 10.2 |  |  |  |  |  |  |  |  |  |  | 
4 | COc1cc2c(cc1O)N=C[C@@H]1CCCN1C2=O | 0.3 | 0.7 |  |  |  |  |  |  |  |  |  | 
5 | COc1cc2c(cc1OCCCCOc1cc3c(cc1OC)C(=O)N1CCC[C@H]1C(=O)N3)N=C[C@@H]1CCCN1C2=O | 5 | 8.5 | 24.4 | 41.7 | 67.6 | 58.9 | 50.1 | 20.4 | 58.9 | 55 | 7.24 | LC50 (CNS carcinoma cell): 45.7 µM; LC50 (Breast carcinoma cell): 53.7 µM; LC50 (50% lethal concentration) (Colon carcinoma cell): 57.5 µM
